In publication PMC7468331 (Acta Pharmacologica Sinica, 2019):

System: HFD-induced obese mice
Assay: HFD-induced obese mice
Assay type: in vivo, C57BL/6J male mice
Conditions: HFD-fed mice
Procedure, shortened: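 Male C57BL/6J mice, 5 weeks old, SPF, 12 h light/dark cycle, were fed high-fat diet. After 10 weeks they were randomised to daily gavage with vehicle, test compound (25 or 50 mg/kg) or reference ACC inhibitor (50 mg/kg) to week 22, with food intake and weight recorded weekly. Liver read-outs: H&E, Oil red O, sirius red, F4/80 immunofluorescence, α-SMA IHC, qPCR (ΔΔCt, 18S) and Western blot (β-actin).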

Cc1nc2ccc(C(=O)N3CCC4(CC3)CC(=O)c3c(cnn3C(C)C)C4)cc2[nH]1 [PF-05175157]
activation of macrophages (liver F4/80) (50 mg/kg ig daily): failed to prevent
Col1a1 gene expression and collagen accumulation in the liver (ig daily, sirius red staining): not observed
